The results in this text go back to ChEMBL document CHEMBL4706691, “Bicyclic Diazepinones as Dual Ligands of the α2δ-1 Subunit of Voltage-Gated Calcium Channels and the Norepinephrine Transporter” (J Med Chem, 2021).

pIC50, pKi: −log10 of the molar value.

The target in one data set is T1, CYP1A2 (Homo sapiens, UniProt P05177).
T1 sequence (P05177 whole entry): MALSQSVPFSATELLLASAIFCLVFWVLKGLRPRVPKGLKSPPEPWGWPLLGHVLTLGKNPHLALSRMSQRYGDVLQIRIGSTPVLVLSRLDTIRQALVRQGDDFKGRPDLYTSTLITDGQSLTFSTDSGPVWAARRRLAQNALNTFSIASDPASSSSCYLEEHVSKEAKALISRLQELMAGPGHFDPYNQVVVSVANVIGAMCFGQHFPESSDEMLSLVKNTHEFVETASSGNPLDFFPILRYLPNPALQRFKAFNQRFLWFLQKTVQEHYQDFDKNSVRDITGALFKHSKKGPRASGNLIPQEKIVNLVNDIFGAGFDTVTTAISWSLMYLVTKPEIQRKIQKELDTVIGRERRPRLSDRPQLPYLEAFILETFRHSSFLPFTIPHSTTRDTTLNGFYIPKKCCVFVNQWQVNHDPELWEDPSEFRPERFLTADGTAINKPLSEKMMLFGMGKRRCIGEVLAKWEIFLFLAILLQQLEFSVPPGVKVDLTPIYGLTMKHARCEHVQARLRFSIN
Kind of data set: Inhibition of human CYP1A2 at 1 uM relative to control. It counts as ADME.

The target in a further data set is CYP2C9 (Homo sapiens, UniProt P11712). The experiment in a line: Inhibition of human CYP2C9 at 1 uM relative to control. It counts as ADME.
CYP2C9, sequence (P11712 whole entry): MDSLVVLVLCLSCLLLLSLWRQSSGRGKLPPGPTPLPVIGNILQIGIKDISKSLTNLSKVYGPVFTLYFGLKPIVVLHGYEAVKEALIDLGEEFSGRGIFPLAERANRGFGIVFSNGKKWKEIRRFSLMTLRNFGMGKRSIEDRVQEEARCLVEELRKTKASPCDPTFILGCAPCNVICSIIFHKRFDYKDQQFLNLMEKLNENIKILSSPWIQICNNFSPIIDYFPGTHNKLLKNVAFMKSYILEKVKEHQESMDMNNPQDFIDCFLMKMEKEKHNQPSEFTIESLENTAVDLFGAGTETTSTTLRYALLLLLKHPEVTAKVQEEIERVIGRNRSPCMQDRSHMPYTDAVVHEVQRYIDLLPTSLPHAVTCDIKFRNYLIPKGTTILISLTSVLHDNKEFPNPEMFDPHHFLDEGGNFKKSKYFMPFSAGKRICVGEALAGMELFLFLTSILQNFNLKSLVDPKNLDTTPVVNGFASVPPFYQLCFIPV
For another data set, the target named is CYP2C19 (Homo sapiens, UniProt P33261). The experiment in a line: Inhibition of human CYP2C19 at 1 uM relative to control. It counts as ADME.
The target in another data set is CYP2D6 (Homo sapiens, UniProt P10635). Kind of data set: Inhibition of human CYP2D6 at 1 uM relative to control. It counts as ADME.
CYP2D6, sequence (P10635 whole entry): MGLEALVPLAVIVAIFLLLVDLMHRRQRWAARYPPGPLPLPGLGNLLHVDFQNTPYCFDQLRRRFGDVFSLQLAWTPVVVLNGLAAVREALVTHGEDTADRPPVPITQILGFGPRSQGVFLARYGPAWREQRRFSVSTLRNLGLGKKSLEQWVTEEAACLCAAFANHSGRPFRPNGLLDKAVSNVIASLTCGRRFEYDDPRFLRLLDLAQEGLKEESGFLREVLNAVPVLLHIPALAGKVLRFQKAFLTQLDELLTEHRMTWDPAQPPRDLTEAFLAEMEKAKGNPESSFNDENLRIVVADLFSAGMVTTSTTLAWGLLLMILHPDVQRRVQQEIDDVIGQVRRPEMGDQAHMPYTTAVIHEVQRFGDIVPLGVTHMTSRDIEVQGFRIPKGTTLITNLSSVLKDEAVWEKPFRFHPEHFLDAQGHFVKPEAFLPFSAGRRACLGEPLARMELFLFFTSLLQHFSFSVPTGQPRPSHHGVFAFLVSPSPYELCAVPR
Another data set has as its target CYP3A4 (Homo sapiens, UniProt P08684). Kind of data set: Inhibition of human CYP3A4 at 1 uM relative to control. It counts as ADME.
Data set [1] has as its target Voltage-gated inwardly rectifying potassium channel KCNH2 (Homo sapiens, UniProt Q12809). The experiment in a line: Inhibition of human ERG.
Data set [2] addresses Voltage-dependent calcium channel subunit alpha-2/delta-1 (Homo sapiens, UniProt P54289). The experiment in a line: Displacement of [3H]-gabapentin from human Cav alpha2delta1 expressed in CHO-K1 cell membranes incubated for 60 mins by scintillation counting method. Details: species or system Cell membrane. In a few lines:
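Nonspecific binding defined with 10 μM pregabalin. Test compounds at five concentrations in duplicate, giving Ki. Bound radioactivity collected by filtration on PEI-soaked GF/C, washed with cold 50 mM Tris-HCl, then scintillation counted.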
A general note: Displacement assays read how much labelled ligand stays bound in the presence of the test substance.

Data set [3] addresses T2, Sodium-dependent noradrenaline transporter (Homo sapiens, UniProt P23975). Kind of data set: Displacement of [3H]-nisoxetine from human NET expressed in HEK293 cell membranes incubated for 60 mins by scintillation counting method.
Data set [4] deals with T2, Sodium-dependent noradrenaline transporter. The experiment in a line: Inhibition of human NET expressed in HEK293 cells assessed as reduction in ASP+ uptake incubated for 20 mins before ASP+ addition and measured after 90 mins by scintillation counting method.
The target in data set [5] is Voltage-dependent calcium channel subunit alpha-2/delta-2 (Homo sapiens, UniProt Q9NY47). The experiment in a line: Displacement of [3H]-gabapentin from human Cav alpha2delta2 expressed in HEK293 cell membranes incubated for 60 mins by scintillation counting method.
Voltage-dependent calcium channel subunit alpha-2/delta-2, sequence (Q9NY47 19-1001 limits assumed): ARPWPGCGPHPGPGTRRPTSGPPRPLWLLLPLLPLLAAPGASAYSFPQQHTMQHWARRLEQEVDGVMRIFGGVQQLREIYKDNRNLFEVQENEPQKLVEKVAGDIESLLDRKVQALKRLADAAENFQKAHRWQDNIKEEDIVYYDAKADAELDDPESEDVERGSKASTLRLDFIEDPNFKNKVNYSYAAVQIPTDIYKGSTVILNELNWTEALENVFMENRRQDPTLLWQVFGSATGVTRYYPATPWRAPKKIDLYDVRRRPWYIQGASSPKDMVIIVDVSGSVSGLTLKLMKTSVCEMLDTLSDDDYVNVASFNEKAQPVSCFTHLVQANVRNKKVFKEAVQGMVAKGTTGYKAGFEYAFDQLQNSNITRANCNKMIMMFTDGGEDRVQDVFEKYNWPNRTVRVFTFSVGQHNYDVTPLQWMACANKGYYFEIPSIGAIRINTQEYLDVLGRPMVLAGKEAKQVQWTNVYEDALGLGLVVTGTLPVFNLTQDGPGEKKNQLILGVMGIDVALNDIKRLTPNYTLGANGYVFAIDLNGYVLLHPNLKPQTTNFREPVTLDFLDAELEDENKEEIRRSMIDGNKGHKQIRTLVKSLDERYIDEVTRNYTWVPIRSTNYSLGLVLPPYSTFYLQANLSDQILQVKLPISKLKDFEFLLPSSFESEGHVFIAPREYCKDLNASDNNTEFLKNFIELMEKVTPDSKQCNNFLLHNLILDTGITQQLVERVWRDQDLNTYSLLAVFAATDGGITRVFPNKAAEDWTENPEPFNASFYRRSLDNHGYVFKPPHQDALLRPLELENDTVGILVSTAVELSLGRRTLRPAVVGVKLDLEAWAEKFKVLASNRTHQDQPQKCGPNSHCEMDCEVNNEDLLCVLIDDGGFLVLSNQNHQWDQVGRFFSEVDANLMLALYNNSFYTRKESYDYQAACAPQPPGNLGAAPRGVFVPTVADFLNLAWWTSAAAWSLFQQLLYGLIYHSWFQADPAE
Voltage-dependent calcium channel subunit alpha-2/delta-2, sequence (Q9NY47 1002-1150 limits assumed): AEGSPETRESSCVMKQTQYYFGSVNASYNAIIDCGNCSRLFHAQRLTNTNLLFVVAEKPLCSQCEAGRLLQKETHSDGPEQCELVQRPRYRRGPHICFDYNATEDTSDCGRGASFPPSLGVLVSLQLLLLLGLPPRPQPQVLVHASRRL
Data set [6] in a line: Intrinsic clearance in human liver microsomes.
Data set [7] is described as follows: Intrinsic clearance in rat liver microsomes. (In general: Microsomes from liver hold many membrane-bound enzymes, among them those of drug oxidation.)

T2 sequence (P23975 whole entry): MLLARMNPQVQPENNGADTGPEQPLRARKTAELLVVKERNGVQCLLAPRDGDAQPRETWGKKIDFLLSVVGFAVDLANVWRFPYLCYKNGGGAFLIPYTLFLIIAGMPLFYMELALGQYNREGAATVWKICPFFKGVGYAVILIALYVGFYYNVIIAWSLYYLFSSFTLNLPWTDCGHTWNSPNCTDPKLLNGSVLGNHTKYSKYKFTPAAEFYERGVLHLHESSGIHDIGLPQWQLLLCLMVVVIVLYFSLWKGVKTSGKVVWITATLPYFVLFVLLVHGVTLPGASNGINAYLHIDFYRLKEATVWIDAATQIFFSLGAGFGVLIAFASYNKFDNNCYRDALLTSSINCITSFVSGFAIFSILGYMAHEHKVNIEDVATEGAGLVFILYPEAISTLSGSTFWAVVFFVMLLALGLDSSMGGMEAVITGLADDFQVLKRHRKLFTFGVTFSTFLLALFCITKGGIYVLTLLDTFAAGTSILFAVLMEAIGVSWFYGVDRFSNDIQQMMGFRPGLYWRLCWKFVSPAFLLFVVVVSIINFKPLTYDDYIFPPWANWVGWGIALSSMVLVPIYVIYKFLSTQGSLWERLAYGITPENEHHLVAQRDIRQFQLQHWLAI
Voltage-gated inwardly rectifying potassium channel KCNH2, sequence (Q12809 whole entry): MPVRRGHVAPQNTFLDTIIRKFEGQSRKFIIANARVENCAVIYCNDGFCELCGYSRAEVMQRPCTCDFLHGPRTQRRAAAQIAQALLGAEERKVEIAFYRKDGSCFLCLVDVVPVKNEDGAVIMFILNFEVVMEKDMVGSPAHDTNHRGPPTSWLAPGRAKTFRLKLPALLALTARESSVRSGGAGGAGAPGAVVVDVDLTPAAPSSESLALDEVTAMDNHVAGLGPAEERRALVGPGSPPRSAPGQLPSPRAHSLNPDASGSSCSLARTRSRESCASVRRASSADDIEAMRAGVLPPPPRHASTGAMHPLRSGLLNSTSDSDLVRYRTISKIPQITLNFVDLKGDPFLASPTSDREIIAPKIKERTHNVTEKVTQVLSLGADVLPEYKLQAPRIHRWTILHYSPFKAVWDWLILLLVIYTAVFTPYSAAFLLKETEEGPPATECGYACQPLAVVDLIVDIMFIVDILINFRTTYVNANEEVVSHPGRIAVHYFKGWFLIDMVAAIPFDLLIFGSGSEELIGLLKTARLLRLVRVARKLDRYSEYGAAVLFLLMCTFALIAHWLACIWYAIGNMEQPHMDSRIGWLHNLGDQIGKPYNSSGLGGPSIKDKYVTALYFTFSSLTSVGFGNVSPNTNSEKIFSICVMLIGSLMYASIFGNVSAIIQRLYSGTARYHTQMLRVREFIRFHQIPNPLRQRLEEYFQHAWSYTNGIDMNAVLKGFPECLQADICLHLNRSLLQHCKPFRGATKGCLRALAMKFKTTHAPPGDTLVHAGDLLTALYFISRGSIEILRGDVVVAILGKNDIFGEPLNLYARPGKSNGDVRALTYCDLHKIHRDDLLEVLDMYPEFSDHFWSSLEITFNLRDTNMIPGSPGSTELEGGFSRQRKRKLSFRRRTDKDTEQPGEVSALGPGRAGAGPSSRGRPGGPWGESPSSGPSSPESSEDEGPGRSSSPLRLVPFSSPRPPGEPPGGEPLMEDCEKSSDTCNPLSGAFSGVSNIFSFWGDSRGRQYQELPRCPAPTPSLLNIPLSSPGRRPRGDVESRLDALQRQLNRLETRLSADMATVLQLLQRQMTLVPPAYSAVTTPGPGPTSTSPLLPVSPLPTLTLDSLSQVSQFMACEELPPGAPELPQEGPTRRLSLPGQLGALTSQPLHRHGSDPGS
Voltage-dependent calcium channel subunit alpha-2/delta-1, sequence (P54289 25-956 limits assumed): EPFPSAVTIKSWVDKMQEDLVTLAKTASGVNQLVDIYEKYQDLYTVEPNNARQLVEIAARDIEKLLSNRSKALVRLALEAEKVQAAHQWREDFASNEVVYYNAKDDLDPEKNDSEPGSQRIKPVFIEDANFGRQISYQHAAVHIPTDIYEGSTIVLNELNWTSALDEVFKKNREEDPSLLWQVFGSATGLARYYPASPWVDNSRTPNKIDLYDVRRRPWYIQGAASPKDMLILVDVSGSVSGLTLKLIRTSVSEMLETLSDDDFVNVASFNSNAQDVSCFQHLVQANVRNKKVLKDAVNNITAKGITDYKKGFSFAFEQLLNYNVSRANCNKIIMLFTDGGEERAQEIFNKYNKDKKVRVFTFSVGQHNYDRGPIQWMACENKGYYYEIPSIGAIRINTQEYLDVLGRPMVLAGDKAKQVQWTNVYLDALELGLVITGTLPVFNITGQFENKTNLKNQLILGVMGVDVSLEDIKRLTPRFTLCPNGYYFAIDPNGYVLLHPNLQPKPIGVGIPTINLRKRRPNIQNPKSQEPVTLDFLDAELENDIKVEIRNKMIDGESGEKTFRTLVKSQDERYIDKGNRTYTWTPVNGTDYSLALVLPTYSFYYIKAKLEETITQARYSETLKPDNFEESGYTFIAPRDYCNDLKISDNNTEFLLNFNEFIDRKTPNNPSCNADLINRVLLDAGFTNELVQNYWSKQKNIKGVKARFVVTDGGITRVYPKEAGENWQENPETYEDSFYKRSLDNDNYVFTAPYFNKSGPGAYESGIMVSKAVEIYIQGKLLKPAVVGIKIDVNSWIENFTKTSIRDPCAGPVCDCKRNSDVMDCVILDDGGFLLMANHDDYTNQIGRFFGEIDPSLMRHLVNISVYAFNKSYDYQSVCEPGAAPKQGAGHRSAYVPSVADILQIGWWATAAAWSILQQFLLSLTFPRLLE
Voltage-dependent calcium channel subunit alpha-2/delta-1, sequence (P54289 957-1103 limits assumed): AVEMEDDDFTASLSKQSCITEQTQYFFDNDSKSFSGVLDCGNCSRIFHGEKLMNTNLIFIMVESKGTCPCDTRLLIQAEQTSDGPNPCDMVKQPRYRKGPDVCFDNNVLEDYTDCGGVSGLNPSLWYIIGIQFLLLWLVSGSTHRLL

Consider `CNCC[C@H](Oc1cccc(N2CCN(C)c3ncccc3C2=O)c1)c1cccs1`, for which the inhibition at 1 µM at CYP1A2, on CYP2C9, on CYP2C19, at CYP2D6 and against CYP3A4 was below 50% in each case. Besides, the pIC50 – broadly, the negative decadic logarithm of the IC50, by convention in mol/L – in data set [1] is below 5.00.
`CCNc1ncc2c(n1)N(C)CCN(c1ccccc1OC(CCNC)c1ccccc1)C2=O` (stereo not drawn): the pKi (commonly −log10 of the Ki, conventionally taken in molar units) in [2] is 5.46; in data set [3], below 5.00. The negative logarithm of the IC50 (pIC50) in data set [4] was below 5.00.
Consider `CCNc1ncc2c(n1)N(CC)CCN(c1cccc(-c3nnc(C)o3)c1)C2=O`, for which the figures for the pKi in data set [2] and in [3] were 6.75 and below 5.00, respectively. The pIC50 in data set [4] is below 5.00.
With `CNCCC(Oc1cccc(N2CCN(C)c3ccccc3C2=O)c1)c1cccs1` (stereo not drawn), the pKi in [2] was 6.08.
Same read-out and setting: for `CNCC[C@H](Oc1cccc(N2CCN(C)CCC2=O)c1)c1cccs1` the value was 5.55.
Turning to `CSc1ncc2c(n1)N(C)CCN(c1cccc(-c3nnc(C)o3)c1)C2=O`, the pKi in [2], in [5] and in [3] was below 5.00 each time. For the same compound, in data set [4], the pIC50 is below 5.00.
For `CCNc1ncc2c(n1)N(C)CCN(c1cccc(-c3nnc(C)o3)c1)C2=O`, the pKi in data set [2] was 7.09; in [5], 5.53; in data set [3], below 5.00. Moreover, the pIC50 in data set [4] and in data set [1] was below 5.00 in each case. The microsomal CLint in data set [6] and in data set [7] was below 5 µL/min/mg throughout. Further, the inhibition at 1 µM against CYP1A2, against CYP2C9, against CYP2C19, against CYP2D6 and against CYP3A4 was below 50% throughout.
Regarding `CNCC[C@@H](Oc1cccc(N2CCN(C)CCC2=O)c1)c1cccs1`, the negative-log Ki (pKi) in data set [2] was 6.22.
Take `CCN(C)c1ncc2c(n1)N(C)CCN(c1cccc(-c3nnc(C)o3)c1)C2=O`: the pKi in data set [2] and in data set [3] was below 5.00 in each case. In addition, the pIC50 in [4] is below 5.00.
With `CCNc1ncc2c(n1)N1CCC[C@@H]1CN(c1cccc(OC(CCNC)c3ccccc3)c1)C2=O` (stereo partly drawn), in [2], the pKi is 6.73.
As for `CC(C)C[C@H](CN)CC(=O)O` [PREGABALIN], the pKi in data set [2] was 7.72; in data set [5] it was 7.00; in data set [3], below 5.00. In data set [4], the negative-log IC50 (pIC50) was below 5.00.
As for `COCCNc1ncc2c(n1)N(C)CCN(c1cccc(-c3nnc(C)o3)c1)C2=O`, the pKi in data set [2] and in data set [3] was below 5.00 each time. Further, the negative-log IC50 (pIC50) in [4] is below 5.00.
Regarding `CCNc1ncc(C(=O)N(C)c2cccc(OC(CCNC)c3ccccc3)c2)cn1` (stereo not drawn), the pKi in data set [2] and in [3] was below 5.00 each time. For the same compound, the pIC50 in [4] is below 5.00.
With `CCNc1ncc2c(n1)N1CCC[C@H]1CN(c1cccc(OC(CCNC)c3ccccc3)c1)C2=O` (stereo partly drawn), the pKi in [2] is 6.47.
As for `CCNc1ncc2c(n1)N(C)CCN(c1cccc(-c3nnc(C)o3)c1)C2`, the negative-log Ki (pKi) in [2] is 5.99; in data set [3] it was below 5.00. Also, the negative logarithm of the IC50 (pIC50) in data set [4] is below 5.00.
As for `CCNc1ncc2c(n1)N1CCC[C@H]1CN(c1cccc(-c3noc(C)n3)c1)C2=O`, the pKi in data set [2] was 7.96; in data set [5] it was 5.67; in [3], below 5.00. The pIC50 in [4] is below 5.00.
As to `CNc1ncc2c(n1)N(C)CCN(c1cccc(-c3nnc(C)o3)c1)C2=O`, the negative-log Ki (pKi) was 6.61 in [2], below 5.00 in data set [5] and below 5.00 in data set [3]. In addition, in data set [4], the pIC50 was below 5.00.
Turning to `CNCCC(Oc1cccc(N2CCN(C)c3cnccc3C2=O)c1)c1cccs1` (stereo not drawn), the pKi in data set [2] was 6.68.
Consider `CNCC[C@H](Oc1cccc(N2CCN(C)c3nc(N)ncc3C2=O)c1)c1cccs1`, for which the inhibition at 1 µM at CYP1A2, against CYP2C9, on CYP2C19, against CYP2D6 and at CYP3A4 was below 50% in each case. The same compound showed a pIC50 in data set [1] below 5.00.
For the compound `CNCCC(Oc1cccc(N2CCN(C)c3cccnc3C2=O)c1)c1cccs1` (stereo not drawn), the pKi in [2] is 5.90.
For the compound `CCNc1ncc2c(n1)N(C)CCN(c1ccccc1COC(CCNC)c1ccccc1)C2=O` (stereo not drawn), the pKi in data set [2] and in [3] was below 5.00 throughout. In addition, in data set [4], the pIC50 is below 5.00.
